# Results taken from ChEMBL document CHEMBL1250448, “Inhibitor hijacking of Akt activation” (Nat Chem Biol, 2009).
# Legend:
# [1] = molecular target: cAMP-dependent protein kinase catalytic subunit alpha (Homo sapiens) (UniProt P17612); assay: Inhibition of PRKACA (PKA) at 1 uM in presence of 10 uM ATP by Select Screen kinase assay relative to untreated control
# [2] = molecular target: cAMP-dependent protein kinase catalytic subunit PRKX (Homo sapiens) (UniProt P51817); assay: Inhibition of PRKX at 1 uM in presence of 10 uM ATP by Select Screen kinase assay relative to untreated control
# [3] = molecular target: Tyrosine-protein kinase JAK3 (Homo sapiens) (UniProt P52333); assay: Inhibition of JAK3 at 1 uM in presence of 10 uM ATP by Select Screen kinase assay relative to untreated control
# How it was run: (§1)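 Single-concentration profiling at 1 μM against a panel of 220 purified kinases, run as an outsourced SelectScreen kinase profiling service. Activity is expressed as percent inhibition.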
# [4] = molecular target: Tyrosine-protein kinase ITK/TSK (Homo sapiens) (UniProt Q08881); assay: Inhibition of ITK at 1 uM in presence of 10 uM ATP by Select Screen kinase assay relative to untreated control
# [5] = molecular target: Tyrosine-protein kinase BTK (Homo sapiens) (UniProt Q06187); assay: Inhibition of BTK at 1 uM in presence of 10 uM ATP by Select Screen kinase assay relative to untreated control
# How it was run: (§2)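 Single-point screen at 1 μM against a panel of 220 purified kinases, run by Invitrogen staff as a SelectScreen profiling service. Read-out is percent inhibition of kinase activity.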
# [6] = molecular target: RAC-gamma serine/threonine-protein kinase (Homo sapiens) (UniProt Q9Y243); assay: Inhibition of AKT3 at 1 uM in presence of 10 uM ATP by Select Screen kinase assay relative to untreated control; how it was run: as §2
# [7] = molecular target: Ribosomal protein S6 kinase alpha-1 (Homo sapiens) (UniProt Q15418); assay: Inhibition of RPS6KA1 at 1 uM in presence of 100 uM ATP by Select Screen kinase assay relative to untreated control
# [8] = molecular target: Serine/threonine-protein kinase D3 (Homo sapiens) (UniProt O94806); assay: Inhibition of PRKCN at 1 uM in presence of 10 uM ATP by Select Screen kinase assay relative to untreated control
# [9] = molecular target: Aurora kinase A (Homo sapiens) (UniProt O14965); assay: Inhibition of STK6 at 1 uM in presence of 10 uM ATP by Select Screen kinase assay relative to untreated control
# How it was run: (§3)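 Commercial SelectScreen profiling panel of 220 purified kinases. Each kinase was tested at a single inhibitor concentration of 1 μM, and activity was expressed as percent inhibition.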
# [10] = molecular target: Casein kinase II subunit alpha' (Homo sapiens) (UniProt P19784); assay: Inhibition of CSNK2A2 at 1 uM in presence of 10 uM ATP by Select Screen kinase assay relative to untreated control
# How it was run: (§4)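 Part of a 220-kinase panel of purified kinases, each tested with compound at 1 μM. Percent inhibition was measured in the Invitrogen SelectScreen profiling assay.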
# [11] = molecular target: Beta-adrenergic receptor kinase 1 (Homo sapiens) (UniProt P25098); assay: Inhibition of ADRBK1 at 1 uM in presence of 10 uM ATP by Select Screen kinase assay relative to untreated control; how it was run: as §2
# [12] = molecular target: Casein kinase I isoform epsilon (Homo sapiens) (UniProt P49674); assay: Inhibition of CSNK1E at 1 uM in presence of 10 uM ATP by Select Screen kinase assay relative to untreated control
# [13] = molecular target: Tyrosine-protein kinase ABL1 (Homo sapiens) (UniProt P00519); assay: Inhibition of ABL1 at 1 uM in presence of 10 uM ATP by Select Screen kinase assay relative to untreated control; how it was run: as §2
# [14] = molecular target: Ribosomal protein S6 kinase alpha-2 (Homo sapiens) (UniProt Q15349); assay: Inhibition of RPS6KA2 at 1 uM in presence of 10 uM ATP by Select Screen kinase assay relative to untreated control
# [15] = molecular target: Cyclin-dependent kinase 2/cyclin A (Homo sapiens) (UniProt P24941+P20248+P78396); assay: Inhibition of CDK2/cyclin A at 1 uM in presence of 10 uM ATP by Select Screen kinase assay relative to untreated control; assay type: protein-complex assay; how it was run: as §2
# [16] = molecular target: Tyrosine-protein kinase JAK2 (Homo sapiens) (UniProt O60674); assay: Inhibition of JAK2 JH1 JH2 domain at 1 uM in presence of 100 uM ATP by Select Screen kinase assay relative to untreated control; how it was run: as §1
# [17] = molecular target: Mitogen-activated protein kinase kinase kinase kinase 2 (Homo sapiens) (UniProt Q12851); assay: Inhibition of MAP4K2 at 1 uM in presence of 10 uM ATP by Select Screen kinase assay relative to untreated control
# [18] = molecular target: MAP kinase-activated protein kinase 3 (Homo sapiens) (UniProt Q16644); assay: Inhibition of MAPKAPK3 at 1 uM in presence of 10 uM ATP by Select Screen kinase assay relative to untreated control
# [19] = system: Receptor-type tyrosine-protein kinase FLT3 (Homo sapiens), P36888 [D835Y]; assay: Inhibition of FLT3 D835Y mutant at 1 uM in presence of 10 uM ATP by Select Screen kinase assay relative to untreated control; how it was run: as §4
# [20] = molecular target: Mitogen-activated protein kinase 11 (Homo sapiens) (UniProt Q15759); assay: Inhibition of MAPK11 at 1 uM in presence of 100 uM ATP by Select Screen kinase assay relative to untreated control
# [21] = molecular target: Serine/threonine-protein kinase Sgk2 (Homo sapiens) (UniProt Q9HBY8); assay: Inhibition of SGK2 at 1 uM in presence of 10 uM ATP by Select Screen kinase assay relative to untreated control; how it was run: as §3
# [22] = molecular target: Aurora kinase B (Homo sapiens) (UniProt Q96GD4); assay: Inhibition of AURKB at 1 uM in presence of 10 uM ATP by Select Screen kinase assay relative to untreated control
# [23] = molecular target: Serine/threonine-protein kinase MARK1 (Homo sapiens) (UniProt Q9P0L2); assay: Inhibition of MARK1 at 1 uM in presence of 10 uM ATP by Select Screen kinase assay relative to untreated control
# [24] = molecular target: Misshapen-like kinase 1 (Homo sapiens) (UniProt Q8N4C8); assay: Inhibition of MINK1 at 1 uM in presence of 10 uM ATP by Select Screen kinase assay relative to untreated control
# [25] = molecular target: Serine/threonine-protein kinase BRSK1 (Homo sapiens) (UniProt Q8TDC3); assay: Inhibition of BRSK1 at 1 uM in presence of 10 uM ATP by Select Screen kinase assay relative to untreated control; how it was run: as §2
# [26] = molecular target: Serine/threonine-protein kinase pim-1 (Homo sapiens) (UniProt P11309); assay: Inhibition of PIM1 at 1 uM in presence of 10 uM ATP by Select Screen kinase assay relative to untreated control
# How it was run: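 Profiling panel of 220 purified kinases (SelectScreen), each compound tested at 1 μM. Read-out is percent inhibition of kinase activity.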
# [27] = molecular target: Testis-specific serine/threonine-protein kinase 2 (Homo sapiens) (UniProt Q96PF2); assay: Inhibition of STK22B at 1 uM in presence of 10 uM ATP by Select Screen kinase assay relative to untreated control; how it was run: as §3
# Sequence of Serine/threonine-protein kinase Sgk2 (Homo sapiens) (Q9HBY8 whole entry): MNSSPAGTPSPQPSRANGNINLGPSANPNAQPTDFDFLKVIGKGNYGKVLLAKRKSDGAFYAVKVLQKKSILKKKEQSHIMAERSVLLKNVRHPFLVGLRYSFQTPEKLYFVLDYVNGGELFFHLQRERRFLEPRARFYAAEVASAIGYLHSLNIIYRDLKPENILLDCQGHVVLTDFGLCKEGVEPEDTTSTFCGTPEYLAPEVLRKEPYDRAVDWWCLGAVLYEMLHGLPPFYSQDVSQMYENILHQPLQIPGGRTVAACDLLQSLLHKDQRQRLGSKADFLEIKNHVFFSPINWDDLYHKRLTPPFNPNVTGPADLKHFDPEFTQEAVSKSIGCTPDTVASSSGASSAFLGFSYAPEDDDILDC
# Sequence of cAMP-dependent protein kinase catalytic subunit PRKX (Homo sapiens) (P51817 whole entry): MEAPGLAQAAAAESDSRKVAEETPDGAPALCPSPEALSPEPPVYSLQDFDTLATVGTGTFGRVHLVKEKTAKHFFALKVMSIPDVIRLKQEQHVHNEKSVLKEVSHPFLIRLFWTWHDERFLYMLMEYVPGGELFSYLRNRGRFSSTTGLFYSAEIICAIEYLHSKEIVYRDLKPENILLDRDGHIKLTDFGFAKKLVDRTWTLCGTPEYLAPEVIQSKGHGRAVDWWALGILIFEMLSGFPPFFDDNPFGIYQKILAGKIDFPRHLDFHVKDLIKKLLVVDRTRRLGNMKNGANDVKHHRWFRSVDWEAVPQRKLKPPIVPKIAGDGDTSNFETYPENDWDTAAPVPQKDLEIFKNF
# Sequence of Serine/threonine-protein kinase MARK1 (Homo sapiens) (Q9P0L2 whole entry, looked up): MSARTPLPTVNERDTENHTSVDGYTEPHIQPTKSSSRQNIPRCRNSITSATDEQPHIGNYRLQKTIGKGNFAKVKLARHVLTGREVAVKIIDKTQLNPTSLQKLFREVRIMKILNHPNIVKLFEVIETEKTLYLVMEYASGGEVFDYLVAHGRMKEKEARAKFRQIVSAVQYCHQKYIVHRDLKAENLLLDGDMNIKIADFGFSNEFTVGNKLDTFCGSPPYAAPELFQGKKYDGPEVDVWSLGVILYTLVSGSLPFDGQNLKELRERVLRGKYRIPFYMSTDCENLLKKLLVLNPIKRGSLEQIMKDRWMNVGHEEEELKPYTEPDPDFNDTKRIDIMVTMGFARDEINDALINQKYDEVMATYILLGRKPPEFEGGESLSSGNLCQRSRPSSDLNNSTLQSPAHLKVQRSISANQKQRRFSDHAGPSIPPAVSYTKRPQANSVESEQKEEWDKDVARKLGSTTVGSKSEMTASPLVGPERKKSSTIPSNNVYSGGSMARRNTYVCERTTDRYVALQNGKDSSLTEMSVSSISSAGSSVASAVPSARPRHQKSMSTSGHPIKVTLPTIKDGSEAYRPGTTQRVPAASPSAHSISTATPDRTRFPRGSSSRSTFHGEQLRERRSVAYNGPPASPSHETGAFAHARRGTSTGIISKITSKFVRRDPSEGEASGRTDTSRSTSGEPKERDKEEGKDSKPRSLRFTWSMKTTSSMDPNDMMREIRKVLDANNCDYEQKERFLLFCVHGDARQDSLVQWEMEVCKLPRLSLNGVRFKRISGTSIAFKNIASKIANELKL
# Sequence of RAC-gamma serine/threonine-protein kinase (Homo sapiens) (Q9Y243 whole entry): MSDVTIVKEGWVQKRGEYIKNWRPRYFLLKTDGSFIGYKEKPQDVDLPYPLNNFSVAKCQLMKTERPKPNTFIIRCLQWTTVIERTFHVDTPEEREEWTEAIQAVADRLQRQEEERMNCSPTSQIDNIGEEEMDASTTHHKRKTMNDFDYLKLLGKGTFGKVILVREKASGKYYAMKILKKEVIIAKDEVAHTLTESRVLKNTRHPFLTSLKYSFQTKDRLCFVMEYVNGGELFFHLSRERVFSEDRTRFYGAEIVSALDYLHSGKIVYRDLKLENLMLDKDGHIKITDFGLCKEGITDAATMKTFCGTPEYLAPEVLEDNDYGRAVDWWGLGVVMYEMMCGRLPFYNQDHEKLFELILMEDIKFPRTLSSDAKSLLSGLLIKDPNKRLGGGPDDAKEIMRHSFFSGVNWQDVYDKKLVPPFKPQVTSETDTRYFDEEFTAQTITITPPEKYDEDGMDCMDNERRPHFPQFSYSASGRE
# Sequence of Misshapen-like kinase 1 (Homo sapiens) (Q8N4C8 whole entry, looked up): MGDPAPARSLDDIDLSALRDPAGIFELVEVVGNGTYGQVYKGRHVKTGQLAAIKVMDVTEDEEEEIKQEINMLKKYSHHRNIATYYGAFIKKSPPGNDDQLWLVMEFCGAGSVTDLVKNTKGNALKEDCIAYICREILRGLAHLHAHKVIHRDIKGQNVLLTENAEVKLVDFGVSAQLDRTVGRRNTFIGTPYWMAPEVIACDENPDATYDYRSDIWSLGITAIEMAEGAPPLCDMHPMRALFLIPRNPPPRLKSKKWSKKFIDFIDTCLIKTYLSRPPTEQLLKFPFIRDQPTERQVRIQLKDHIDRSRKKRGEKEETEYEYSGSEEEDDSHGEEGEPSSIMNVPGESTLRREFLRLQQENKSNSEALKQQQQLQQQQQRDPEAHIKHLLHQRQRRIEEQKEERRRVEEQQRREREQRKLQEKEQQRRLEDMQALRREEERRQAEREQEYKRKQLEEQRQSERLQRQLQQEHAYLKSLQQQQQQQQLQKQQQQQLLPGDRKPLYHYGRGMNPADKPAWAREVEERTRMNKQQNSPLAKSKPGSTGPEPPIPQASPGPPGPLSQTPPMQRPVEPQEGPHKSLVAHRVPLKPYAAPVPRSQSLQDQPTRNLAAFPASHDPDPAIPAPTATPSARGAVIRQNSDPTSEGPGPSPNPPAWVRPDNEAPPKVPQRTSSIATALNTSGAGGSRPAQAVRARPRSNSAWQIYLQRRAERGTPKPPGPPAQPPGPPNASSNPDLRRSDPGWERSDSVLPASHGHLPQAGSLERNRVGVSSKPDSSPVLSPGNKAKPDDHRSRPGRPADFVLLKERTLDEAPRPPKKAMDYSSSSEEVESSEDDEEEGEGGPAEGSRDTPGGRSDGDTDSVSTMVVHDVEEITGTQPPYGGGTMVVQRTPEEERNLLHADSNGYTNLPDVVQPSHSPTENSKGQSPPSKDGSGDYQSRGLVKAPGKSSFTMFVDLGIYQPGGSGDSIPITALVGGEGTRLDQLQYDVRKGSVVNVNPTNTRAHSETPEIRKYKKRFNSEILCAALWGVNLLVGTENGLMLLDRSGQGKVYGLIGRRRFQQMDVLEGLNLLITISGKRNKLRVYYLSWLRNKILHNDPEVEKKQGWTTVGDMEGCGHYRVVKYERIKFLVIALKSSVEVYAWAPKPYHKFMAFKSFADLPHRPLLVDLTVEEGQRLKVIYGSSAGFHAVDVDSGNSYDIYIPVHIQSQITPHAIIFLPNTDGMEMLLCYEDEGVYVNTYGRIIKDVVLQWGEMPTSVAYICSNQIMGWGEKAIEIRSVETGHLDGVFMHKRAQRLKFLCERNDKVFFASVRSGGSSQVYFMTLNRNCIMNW
# Sequence of Tyrosine-protein kinase JAK2 (Homo sapiens) (O60674 whole entry, the tested form may be a part): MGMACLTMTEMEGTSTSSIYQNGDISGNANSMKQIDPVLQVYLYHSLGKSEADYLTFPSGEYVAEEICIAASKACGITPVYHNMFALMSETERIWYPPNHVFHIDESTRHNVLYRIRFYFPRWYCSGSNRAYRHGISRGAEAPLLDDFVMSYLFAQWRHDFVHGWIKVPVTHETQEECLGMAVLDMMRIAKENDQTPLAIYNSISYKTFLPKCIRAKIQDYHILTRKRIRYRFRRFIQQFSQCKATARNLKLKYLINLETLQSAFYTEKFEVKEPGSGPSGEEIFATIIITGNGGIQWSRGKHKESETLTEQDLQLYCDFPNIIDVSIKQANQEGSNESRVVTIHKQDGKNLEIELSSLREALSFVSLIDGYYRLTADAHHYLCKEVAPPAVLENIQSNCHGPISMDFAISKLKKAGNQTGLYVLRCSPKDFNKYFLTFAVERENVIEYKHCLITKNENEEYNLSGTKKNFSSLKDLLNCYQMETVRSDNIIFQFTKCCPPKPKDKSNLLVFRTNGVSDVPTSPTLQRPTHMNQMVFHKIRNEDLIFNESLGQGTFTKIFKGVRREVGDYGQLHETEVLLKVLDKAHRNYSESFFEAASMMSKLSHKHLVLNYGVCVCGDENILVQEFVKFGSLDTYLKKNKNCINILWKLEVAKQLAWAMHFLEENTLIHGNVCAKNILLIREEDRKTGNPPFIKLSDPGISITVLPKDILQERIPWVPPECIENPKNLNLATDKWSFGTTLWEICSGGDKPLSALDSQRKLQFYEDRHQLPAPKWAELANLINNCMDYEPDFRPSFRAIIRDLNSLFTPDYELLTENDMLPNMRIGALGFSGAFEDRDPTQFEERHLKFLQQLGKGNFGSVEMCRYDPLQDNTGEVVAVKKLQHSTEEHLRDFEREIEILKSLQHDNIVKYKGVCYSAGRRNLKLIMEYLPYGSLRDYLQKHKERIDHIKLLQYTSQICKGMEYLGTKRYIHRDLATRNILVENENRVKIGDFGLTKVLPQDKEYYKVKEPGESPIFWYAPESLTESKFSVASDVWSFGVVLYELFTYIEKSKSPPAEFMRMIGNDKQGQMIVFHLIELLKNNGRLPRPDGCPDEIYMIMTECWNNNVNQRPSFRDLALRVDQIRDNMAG
# Sequence of MAP kinase-activated protein kinase 3 (Homo sapiens) (Q16644 whole entry, looked up): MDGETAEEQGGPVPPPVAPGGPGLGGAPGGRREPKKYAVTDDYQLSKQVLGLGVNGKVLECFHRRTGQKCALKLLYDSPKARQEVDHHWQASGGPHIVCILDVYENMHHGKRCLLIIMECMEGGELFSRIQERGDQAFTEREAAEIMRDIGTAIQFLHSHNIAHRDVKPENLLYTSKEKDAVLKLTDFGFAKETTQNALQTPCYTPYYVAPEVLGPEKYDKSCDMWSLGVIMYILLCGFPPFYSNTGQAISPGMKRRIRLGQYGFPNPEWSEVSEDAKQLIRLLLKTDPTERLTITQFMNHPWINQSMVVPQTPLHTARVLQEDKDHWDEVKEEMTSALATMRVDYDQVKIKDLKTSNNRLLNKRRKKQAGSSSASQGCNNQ
inhibition [1] [%],inhibition [2] [%],inhibition [3] [%],inhibition [4] [%],inhibition [5] [%],inhibition [6] [%],inhibition [7] [%],inhibition [8] [%],inhibition [9] [%],inhibition [10] [%],inhibition [11] [%],inhibition [13] [%],inhibition [14] [%],inhibition [15] [%],inhibition [16] [%],inhibition [17] [%],inhibition [18] [%],inhibition [19] [%],inhibition [20] [%],SMILES,inhibition [12] [%],further results
48,21,-1,16,11,17,63,18,22,27,8,12,55,2,0,18,11,71,4,COc1ccccc1N1CCN(c2ncnc3[nH]nc(Br)c23)CC1,23,inhibition [21]: 10%; inhibition [22]: 20%; inhibition [23]: 23%; inhibition [24]: 71%; inhibition [25]: 29%; inhibition [26]: 20%; inhibition [27]: 3%
–,–,–,–,–,–,–,–,–,–,–,–,–,–,–,–,–,–,–,Cc1n[nH]c2ccc(-c3cncc(OC[C@@H](N)Cc4c[nH]c5ccccc45)c3)cc12,42,–
28,105,89,56,23,3,42,83,97,26,15,37,63,84,97,97,10,100,6,O=C(NCCCNc1nc(Nc2cccc(NC(=O)N3CCCC3)c2)ncc1I)c1cccs1,–,inhibition [21]: 25%; inhibition [22]: 103%; inhibition [23]: 95%; inhibition [24]: 38%; inhibition [25]: 75%; inhibition [26]: 9%; inhibition [27]: 2%
